Laboratory results from ChEMBL document CHEMBL2062493, “Synthesis and evaluation of [¹¹C]Cimbi-806 as a potential PET ligand for 5-HT₇ receptor imaging” (Bioorg Med Chem, 2012).

Key:
[1] = Drug uptake in Danish Landrace pig cerebellum at 468+/-31 MBq, iv up to 20 mins by PET scanning; type: ADME, organism-based, Sus scrofa; details: in vivo
How it was run: (§1)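 Images were co-registered to an MRI atlas of the pig brain. Striatum was the mean of caudate and putamen, thalamus the mean of lateral and medial thalamus, and each region left/right averaged. Uptake is expressed as SUV (kBq/mL normalized to injected dose per kg). For the blocking condition, SB-269970 was infused at 0.5–1.0 mg/kg/h from 30 min before the second scan.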

Plasma [2] = experiment: Drug metabolism in Danish Landrace pig plasma pre-treated with SB269970 at 468+/-31 MBq, iv administered 30 mins post SB269970-treatment measured upto 90 mins; type: ADME, organism-based, Sus scrofa; details: in vivo
How it was run: (§2)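 Blood was drawn at 2.5–90 min and centrifuged; plasma was filtered 0.45 µm and analysed for parent and radiometabolites by column-switching HPLC with online radioactivity detection. For the blocking condition, SB-269970 was infused at 0.5–1.0 mg/kg/h from 30 min before the second scan and continued throughout it.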

[3] = Drug uptake in Danish Landrace pig cerebellum at 468+/-31 MBq, iv after 20 mins by PET scanning; type: ADME, organism-based, Sus scrofa; details: in vivo; how it was run: as §1
[4] = Drug uptake in Danish Landrace pig thalamus at 468+/-31 MBq, iv up to 20 mins by PET scanning; type: ADME, organism-based, Sus scrofa; details: in vivo; how it was run: as §1
[5] = Free fraction in Danish Landrace pig plasma at 5 MBq after 3 hrs by equilibrium dialysis; type: ADME, cell-free, Sus scrofa
[6] = Drug uptake in Danish Landrace pig thalamus at 468+/-31 MBq, iv after 20 mins by PET scanning; type: ADME, organism-based, Sus scrofa; details: in vivo; how it was run: as §1
Plasma [7] = experiment: Drug metabolism in Danish Landrace pig plasma at 468+/-31 MBq, iv; type: ADME, Sus scrofa; how it was run: as §2
[8] = Drug uptake in Danish Landrace pig thalamus pre-treated with SB269970 at 468+/-31 MBq, iv administered 30 mins post SB269970-treatment measured up to 20 mins by PET scanning; type: ADME, organism-based, Sus scrofa; details: in vivo; how it was run: as §1
[9] = Drug uptake in Danish Landrace pig striatum at 468+/-31 MBq, iv after 20 mins by PET scanning; type: ADME, organism-based, Sus scrofa; details: in vivo; how it was run: as §1
[10] = Drug uptake in Danish Landrace pig striatum pre-treated with SB269970 at 468+/-31 MBq, iv administered 30 mins post SB269970-treatment measured up to 20 mins by PET scanning; type: ADME, organism-based, Sus scrofa; details: in vivo; how it was run: as §1
[11] = Drug uptake in Danish Landrace pig cerebellum pre-treated with SB269970 at 468+/-31 MBq, iv administered 30 mins post SB269970-treatment measured up to 20 mins by PET scanning; type: ADME, organism-based, Sus scrofa; details: in vivo; how it was run: as §1
[12] = Drug uptake in Danish Landrace pig striatum at 468+/-31 MBq, iv up to 20 mins by PET scanning; type: ADME, organism-based, Sus scrofa; details: in vivo; how it was run: as §1
[13] = Lipophilicity, log D of the compound at pH 7.4 by HPLC analysis; type: physicochemical; details: buffer
How it was run: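 Measured by RP-HPLC on a C8 column at 37 °C with 50:50 25 mM sodium phosphate pH 7.4/MeOH at 2 mL/min and UV detection at 254 nm. LogD was derived from log retention factor via a calibration line of reference compounds with known logD.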

[14] = Displacement of [3H]SB269970 from 5HT7R in Danish Landrace pig brain section after 2 hrs by autoradiography; design: species or system Sus scrofa
How it was run: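 Pig brain sections incubated 2 h with [3H]SB-269970 plus varying competitor in 50 mM Tris–HCl pH 7.4. Washes were 3 × 5 min in ice-cold buffer, then a dip in ice-cold water. Sections were dried and exposed to tritium-sensitive plates for 14 days. Specific binding (total minus non-specific) was plotted against competitor concentration.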

| Compound | Drug uptake [1] | Drug metabolism (Plasma [2]) | Drug uptake [3] | Drug uptake [4] | fraction unbound at 3 h, 5 MBq [5] | Drug uptake [6] | Drug metabolism (Plasma [7]) | Drug uptake [8] | Drug uptake [9] | Drug uptake [10] | Drug uptake [11] | Drug uptake [12] | logD [13] | Ki [14] [nM] |
| --- | --- | --- | --- | --- | --- | --- | --- | --- | --- | --- | --- | --- | --- | --- |
| COc1cccc(OC)c1-c1cccc(CCN(C)[11CH3])c1 | Active | Active | Not Active | Active | 0.235 | Not Active | Active | Not Active | Not Active | Not Active | Not Active | Active | – | – |
| COc1cccc(OC)c1-c1cccc(CCN(C)C)c1 | – | – | – | – | – | – | – | – | – | – | – | – | 4.4 | 8.82 |
